In ChEMBL document CHEMBL5316288, “Synthetic Strategies for Improving Solubility: Optimization of Novel Pyrazolo[1,5-a]pyrimidine CFTR Activator That Ameliorates Dry Eye Disease” (J Med Chem, 2023):
Values after ≈ are worked out from the molar mass of the structure shown. Active and inactive are the calls of the source. No cut-off for these calls is given here.

biological target: T1, Cystic fibrosis transmembrane conductance regulator (Homo sapiens, UniProt P13569); test: Activation of human wild-type CFTR stably expressed in rat FRT cells assessed as increase in apical membrane chloride current incubated for 20 mins by patch-clamp assay; assay type: cell-based; details: not given
Target sequence in this assay (P13569 whole entry): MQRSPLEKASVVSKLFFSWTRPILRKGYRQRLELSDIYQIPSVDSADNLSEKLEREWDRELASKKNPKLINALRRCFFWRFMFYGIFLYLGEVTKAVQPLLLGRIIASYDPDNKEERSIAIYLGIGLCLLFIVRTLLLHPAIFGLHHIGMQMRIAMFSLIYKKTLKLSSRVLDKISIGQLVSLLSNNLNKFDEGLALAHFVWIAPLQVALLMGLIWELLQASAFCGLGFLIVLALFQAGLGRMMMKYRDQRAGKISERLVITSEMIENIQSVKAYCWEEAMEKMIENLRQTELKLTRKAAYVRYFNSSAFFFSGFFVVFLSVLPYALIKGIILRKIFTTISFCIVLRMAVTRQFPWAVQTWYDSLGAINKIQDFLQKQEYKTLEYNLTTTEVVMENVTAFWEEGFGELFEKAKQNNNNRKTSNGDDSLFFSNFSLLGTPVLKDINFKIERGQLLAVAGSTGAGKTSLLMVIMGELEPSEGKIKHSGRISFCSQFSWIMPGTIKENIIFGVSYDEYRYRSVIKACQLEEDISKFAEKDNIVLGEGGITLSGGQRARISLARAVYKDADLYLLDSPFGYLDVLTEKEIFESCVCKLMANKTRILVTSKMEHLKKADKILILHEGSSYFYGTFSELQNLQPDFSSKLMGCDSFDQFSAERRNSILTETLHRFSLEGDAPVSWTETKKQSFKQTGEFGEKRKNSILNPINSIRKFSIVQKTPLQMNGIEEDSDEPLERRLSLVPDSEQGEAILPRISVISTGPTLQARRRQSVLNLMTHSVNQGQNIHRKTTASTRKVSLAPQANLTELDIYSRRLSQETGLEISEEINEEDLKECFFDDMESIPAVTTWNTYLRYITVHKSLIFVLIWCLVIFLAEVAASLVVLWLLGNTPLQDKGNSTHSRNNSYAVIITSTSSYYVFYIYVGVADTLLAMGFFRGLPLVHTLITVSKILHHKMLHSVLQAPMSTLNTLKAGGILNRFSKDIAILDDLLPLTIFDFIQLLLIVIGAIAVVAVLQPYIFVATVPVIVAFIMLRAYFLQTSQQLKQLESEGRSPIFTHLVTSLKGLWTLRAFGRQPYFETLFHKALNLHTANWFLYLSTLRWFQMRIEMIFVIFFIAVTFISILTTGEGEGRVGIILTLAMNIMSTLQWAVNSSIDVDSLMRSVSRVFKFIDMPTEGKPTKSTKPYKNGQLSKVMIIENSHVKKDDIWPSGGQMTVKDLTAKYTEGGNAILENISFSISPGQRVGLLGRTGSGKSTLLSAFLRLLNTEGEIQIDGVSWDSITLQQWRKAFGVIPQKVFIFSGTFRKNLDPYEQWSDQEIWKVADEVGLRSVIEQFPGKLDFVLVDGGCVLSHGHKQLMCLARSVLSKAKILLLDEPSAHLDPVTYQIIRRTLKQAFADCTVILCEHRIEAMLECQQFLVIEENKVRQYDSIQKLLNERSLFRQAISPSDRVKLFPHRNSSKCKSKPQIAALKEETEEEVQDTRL

SMILES	EC50 [nM]
CCOc1ccc(NC(=O)c2cc3nccc(-c4ccc(OC)c(OC)c4)n3n2)cc1	342

biological target: T1, Cystic fibrosis transmembrane conductance regulator; test: Activation of human wild-type CFTR stably expressed in CHO-K1 cells co-expressing halide sensors YFP-H148Q/I152L assessed as CFTR-mediated iodide influx incubated for 10 mins by YFP fluorescence quenching assay; assay type: cell-based; details: not given
Target sequence in this assay (P13569 whole entry): as above

SMILES	EC50 [nM]
COc1ccc(-c2ccnc3cc(C(=O)N4CCN(Cc5ccccc5)CC4)nn23)cc1OC	730
COC(=O)c1ccc(NC(=O)c2cc3nccc(-c4ccc(OC)c(OC)c4)n3n2)c(Cl)c1	2700
COc1ccc(-c2ccnc3cc(C(=O)N4CCN(c5ccccc5)CC4)nn23)cc1OC	840
COc1ccc(-c2ccnc3cc(C(=O)NCc4ccc(N5CCOCC5)cc4)nn23)cc1OC	710
COc1ccc(-c2ccnc3cc(C(=O)N4CCN(C(=O)C5CC5)CC4)nn23)cc1OC	1700
COc1ccc(-c2ccnc3cc(C(=O)N4CCNCC4)nn23)cc1OC	17000
COc1ccc(-c2ccnc3cc(C(=O)Nc4ccc(C(=O)NCCN)cc4)nn23)cc1OC	16000
COc1ccc(-c2ccnc3cc(C(=O)N4CCN(C5CC5)CC4)nn23)cc1OC	1400
COc1ccc(-c2ccnc3cc(C(=O)N4CCN(C(C)C)CC4)nn23)cc1OC	6000
COc1ccc(-c2ccnc3cc(C(=O)N4CCN(C)CC4)nn23)cc1OC	8100

Second part, the compound after the results:

EC50 [nM]	SMILES
65	COc1ccc(-c2ccnc3cc(C(=O)Nc4ccccc4)nn23)cc1OC
18	CCOc1ccc(NC(=O)c2cc3nccc(-c4ccc(OC)c(OC)c4)n3n2)cc1
14	COC(=O)c1ccc(NC(=O)c2cc3nccc(-c4ccc(OC)c(OC)c4)n3n2)cc1
470	COC(=O)c1ccc(CNC(=O)c2cc3nccc(-c4ccc(OC)c(OC)c4)n3n2)cc1
700	COc1ccc(-c2ccnc3cc(C(=O)N4CC(NC(=O)OC(C)(C)C)C4)nn23)cc1OC
370	COc1ccc(-c2ccnc3cc(C(=O)N4CC[C@@H](NC(=O)OC(C)(C)C)C4)nn23)cc1OC
310	COC(=O)C12CC(NC(=O)c3cc4nccc(-c5ccc(OC)c(OC)c5)n4n3)(C1)C2
290	COc1ccc(-c2ccnc3cc(C(=O)Nc4ccc(C(=O)N5CCN(C)CC5)cc4)nn23)cc1OC.Cl
17	COc1ccc(-c2ccnc3cc(C(=O)Nc4ccc(C(=O)N5CCN(C(=O)OC(C)(C)C)CC5)cc4)nn23)cc1OC
42	COc1ccc(-c2ccnc3cc(C(=O)Nc4ccc(C(=O)O)cc4F)nn23)cc1OC
310	COc1ccc(-c2ccnc3cc(C(=O)Nc4ccc(C(=O)O)cc4)nn23)cc1OC
270	COc1ccc(-c2ccnc3cc(C(=O)N4CCN(C(=O)OC(C)(C)C)CC4)nn23)cc1OC
6	COc1ccc(-c2ccnc3cc(C(=O)Nc4ccc(OCCN5CCOCC5)cc4)nn23)cc1OC
110	COc1ccc(-c2ccnc3cc(C(=O)N4CCN(C(=O)c5ccccc5)CC4)nn23)cc1OC
200	COc1ccc(-c2ccnc3cc(C(=O)N4CCN(C(=O)c5ccccc5)C(C)(C)C4)nn23)cc1OC
130	COc1ccc(-c2ccnc3cc(C(=O)NC4CCCCC4)nn23)cc1OC
7	COc1ccc(-c2ccnc3cc(C(=O)Nc4ccc(N5CCOCC5)cc4)nn23)cc1OC

test system: not listed separately; test: Solubility of compound in PBS at 7.5 at 0.5 mg/ml incubated for 90 mins by LC-MS/MS analysis; assay type: physicochemical; details: PBS, pH 7.5
Summary of the method: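 Thermodynamic solubility: compound at 0.5 mg/mL in isotonic phosphate-buffered saline, pH 7.5, vortexed for 90 min. The solution was then filtered sequentially through 0.45, 1.2 and 5.0 μm filters. Concentration was measured by LC-MS/MS against a ≥6-point internal-standard calibration curve (weighted 1/x linear or quadratic) and back-calculated.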

SMILES	solubility thermodynamic at 1.5 h [µM]
COc1ccc(-c2ccnc3cc(C(=O)N4CCN(C(=O)c5ccccc5)[C@H](C)C4)nn23)cc1OC	159 (≈ 77 µg/mL)
COc1ccc(-c2ccnc3cc(C(=O)N[C@H]4CC[C@H](C(=O)OC)CC4)nn23)cc1OC	1.39 (≈ 0.611 µg/mL)
COc1ccc(-c2ccnc3cc(C(=O)N[C@H]4CC[C@@H](C(=O)OC)CC4)nn23)cc1OC	7.55 (≈ 3.31 µg/mL)

Results, then the compound that gave them:

solubility thermodynamic at 1.5 h [µM]	SMILES
1.42 (≈ 0.599 µg/mL)	COC(=O)C12CC(NC(=O)c3cc4nccc(-c5ccc(OC)c(OC)c5)n4n3)(C1)C2
237	COc1ccc(-c2ccnc3cc(C(=O)Nc4ccc(C(=O)N5CCN(C)CC5)cc4)nn23)cc1OC.Cl
0.341 (≈ 0.149 µg/mL)	COc1ccc(-c2ccnc3cc(C(=O)Nc4ccc(C(=O)O)cc4F)nn23)cc1OC
5.21 (≈ 2.18 µg/mL)	COc1ccc(-c2ccnc3cc(C(=O)Nc4ccc(C(=O)O)cc4)nn23)cc1OC
10.1 (≈ 4.74 µg/mL)	COc1ccc(-c2ccnc3cc(C(=O)N4CCN(C(=O)c5ccccc5)CC4)nn23)cc1OC
1.82 (≈ 0.907 µg/mL)	COc1ccc(-c2ccnc3cc(C(=O)N4CCN(C(=O)c5ccccc5)C(C)(C)C4)nn23)cc1OC

same assay, conditions: buffer, pH 7.5, 1.5 h

SMILES	solubility thermodynamic at 1.5 h [µM]
COc1ccc(-c2ccnc3cc(C(=O)Nc4ccccc4)nn23)cc1OC	0.059 (≈ 0.0221 µg/mL)

biological target: T1, Cystic fibrosis transmembrane conductance regulator; test: Activation of human CFTR expressed in CHO-K1 cells assessed as increase in intracellular cAMP level at 10 uM incubated for 10 mins in presence of IBMX by Immunoassay; assay type: cell-based; details: filed as activator
Target sequence in this assay (P13569 whole entry, looked up): as the sequence (P13569 whole entry) above

SMILES	Activity
C=C[C@@]1(C)CC(=O)[C@]2(O)[C@@]3(C)[C@@H](O)CCC(C)(C)[C@@H]3[C@H](O)[C@H](OC(C)=O)[C@@]2(C)O1	Active

organism: Mus musculus; test: Effect on tear secretion in C57BL/6J mouse assessed as increase in tear volume at 1 to 72 uM,TOP and measured upto 6 hrs by phenol red thread test; assay type: functional; details: dose 1-72 µM
Summary of the method: (§1)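 Normal female C57BL/6J mice received 2.5 μL eye drops in both eyes, held for 30 s. Vehicle was 5% polyoxyl 35 castor oil in sodium phosphate buffer. Tear volume was read by phenol red thread placed 15 s in the lateral canthus, wet length by caliper. Readings were taken at 0 h (baseline) and at 1, 3 and 6 h post-dose; n = 6.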

SMILES	Activity
CCOc1ccc(NC(=O)c2cc3nccc(-c4ccc(OC)c(OC)c4)n3n2)cc1	Dose-Dependent Effect

organism: Mus musculus; test: Effect on tear secretion in C57BL/6J mouse assessed as maximum tear volume at 1 to 72 uM,TOP and measured after 3 hr by phenol red thread test; assay type: functional; details: dose 1-72 µM; summary of the method: as §1

SMILES	Activity
CCOc1ccc(NC(=O)c2cc3nccc(-c4ccc(OC)c(OC)c4)n3n2)cc1	Active

organism: Mus musculus; test: Amelioration ocular surface damage in scopolamine-induced dry eye in C57BL/6J mouse model assessed as recovery of tear volume at 0.3 %,TOP 3 times day for 10 days by phenol red thread test; assay type: functional, organism-based; details: time 10.0 day
Summary of the method: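 In scopolamine-induced dry eye mice (0.5 mg/0.1 mL s.c. three times daily, 14 days), drops were given three times daily for 10 days. Scopolamine continued for the first 8 days. Tear volume was read with phenol red thread placed 15 s in the lateral canthus, wet length by caliper. Readings were taken before induction, after induction and after 10 days of drops; n = 5.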

SMILES	Activity
O=c1ccn(C2O[C@H](COP(=O)(O)OP(=O)(O)OP(=O)(O)OP(=O)(O)OC[C@H]3O[C@@H](n4ccc(=O)[nH]c4=O)[C@H](O)[C@@H]3O)[C@@H](O)[C@H]2O)c(=O)[nH]1 (some centres undefined)	Active

organism: Mus musculus; test: Amelioration ocular surface damage in scopolamine-induced dry eye in C57BL/6J mouse model assessed as decrease in IL-17 mRNA expression level in conjunctiva at 0.3 %,TOP 3 times day for 10 days by RT-PCR analysis; assay type: functional, organism-based; details: time 10.0 day
Summary of the method: (§2)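 Dry eye was induced with scopolamine hydrobromide 0.5 mg/0.1 mL given subcutaneously three times daily for 14 days. Eye drops were then applied to both eyes three times daily for 10 days, with scopolamine continued for the first 8 treatment days. The vehicle was 5% polyoxyl 35 castor oil in sodium phosphate buffer. Corneal and conjunctival IL-17 mRNA was measured by real-time PCR; mean ± S.E., n = 5.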

SMILES	Activity
O=c1ccn(C2O[C@H](COP(=O)(O)OP(=O)(O)OP(=O)(O)OP(=O)(O)OC[C@H]3O[C@@H](n4ccc(=O)[nH]c4=O)[C@H](O)[C@@H]3O)[C@@H](O)[C@H]2O)c(=O)[nH]1 (some centres undefined)	Active

organism: Mus musculus; test: Amelioration ocular surface damage in scopolamine-induced dry eye in C57BL/6J mouse model assessed as decrease in TNF-alpha mRNA expression level in conjunctiva at 0.3 %,TOP 3 times day for 10 days by RT-PCR analysis; assay type: functional, organism-based; details: time 10.0 day
Summary of the method: (§3)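 Dry eye was induced by subcutaneous scopolamine hydrobromide 0.5 mg/0.1 mL three times daily for 14 days. Eye drops (vehicle, 0.3% diquafosol or test agent) followed three times daily for 10 days, with scopolamine continued for the first 8 days. Cornea and conjunctiva mRNA for MMP-2 and TNF-α was quantified by real-time PCR; n = 5.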

SMILES	Activity
O=c1ccn(C2O[C@H](COP(=O)(O)OP(=O)(O)OP(=O)(O)OP(=O)(O)OC[C@H]3O[C@@H](n4ccc(=O)[nH]c4=O)[C@H](O)[C@@H]3O)[C@@H](O)[C@H]2O)c(=O)[nH]1 (some centres undefined)	Active

organism: Mus musculus; test: Amelioration ocular surface damage in scopolamine-induced dry eye in C57BL/6J mouse model assessed as decrease in MMP-2 mRNA expression level in conjunctiva at 0.3 %,TOP 3 times day for 10 days by RT-PCR analysis; assay type: functional, organism-based; details: time 10.0 day; summary of the method: as §3

SMILES	Activity
O=c1ccn(C2O[C@H](COP(=O)(O)OP(=O)(O)OP(=O)(O)OP(=O)(O)OC[C@H]3O[C@@H](n4ccc(=O)[nH]c4=O)[C@H](O)[C@@H]3O)[C@@H](O)[C@H]2O)c(=O)[nH]1 (some centres undefined)	Active

organism: Mus musculus; test: Amelioration ocular surface damage in scopolamine-induced dry eye in C57BL/6J mouse model assessed as decrease in IL-17 mRNA expression level in cornea at 0.3 %,TOP 3 times day for 10 days by RT-PCR analysis; assay type: functional, organism-based; details: time 10.0 day; summary of the method: as §2

SMILES	Activity
O=c1ccn(C2O[C@H](COP(=O)(O)OP(=O)(O)OP(=O)(O)OP(=O)(O)OC[C@H]3O[C@@H](n4ccc(=O)[nH]c4=O)[C@H](O)[C@@H]3O)[C@@H](O)[C@H]2O)c(=O)[nH]1 (some centres undefined)	Active

organism: Mus musculus; test: Amelioration ocular surface damage in scopolamine-induced dry eye in C57BL/6J mouse model assessed as decrease in TNF-alpha mRNA expression level in cornea at 0.3 %,TOP 3 times day for 10 days by RT-PCR analysis; assay type: functional, organism-based; details: time 10.0 day; summary of the method: as §3

SMILES	Activity
O=c1ccn(C2O[C@H](COP(=O)(O)OP(=O)(O)OP(=O)(O)OP(=O)(O)OC[C@H]3O[C@@H](n4ccc(=O)[nH]c4=O)[C@H](O)[C@@H]3O)[C@@H](O)[C@H]2O)c(=O)[nH]1 (some centres undefined)	Active

organism: Mus musculus; test: Amelioration ocular surface damage in scopolamine-induced dry eye in C57BL/6J mouse model assessed as decrease in MMP-2 mRNA expression level in cornea at 0.3 %,TOP 3 times day for 10 days by RT-PCR analysis; assay type: functional, organism-based; details: time 10.0 day; summary of the method: as §3

SMILES	Activity
O=c1ccn(C2O[C@H](COP(=O)(O)OP(=O)(O)OP(=O)(O)OP(=O)(O)OC[C@H]3O[C@@H](n4ccc(=O)[nH]c4=O)[C@H](O)[C@@H]3O)[C@@H](O)[C@H]2O)c(=O)[nH]1 (some centres undefined)	Active

biological target: T1, Cystic fibrosis transmembrane conductance regulator; test: Activation of human wild-type CFTR stably expressed in CHO-K1 cells assessed as increase in chloride current at holding potential 0 mV at 30 uM by whole-cell patch-clamp assay; details: filed as activator
Target sequence in this assay (P13569 whole entry, looked up): as the sequence (P13569 whole entry) above

SMILES	Activity
C=C[C@@]1(C)CC(=O)[C@]2(O)[C@@]3(C)[C@@H](O)CCC(C)(C)[C@@H]3[C@H](O)[C@H](OC(C)=O)[C@@]2(C)O1	Active
